Where “and” joins values, the source holds several entries; their conditions need not be identical. Identical values can stand only once. Calls of active or inactive are those of the source. No cut-off for these calls is given here.
Assays:
[1] = Displacement of [3H]methyllycaconitine from chimeric alpha-7nAChR D197A mutant/5HT3A receptor in tsA201 cells; format: cell-based, Homo sapiens
Method in brief: (§1)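 tsA-201 cells transiently transfected with 4 µg WT or mutant α7/5-HT3A chimera and assayed 2 days later. Membranes washed twice at 50000g in 50 mM Tris-HCl pH 7.2. Incubated with 0.5 nM [3H]MLA and compound for 2.5 h at room temperature with shaking; nonspecific binding with 5 mM (S)-nicotine. PEI-soaked GF/C filtration, scintillation counting. Ki derived; duplicate, 3–7 experiments.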

tsA201 [2] = assay: Displacement of [3H]methyllycaconitine from chimeric alpha-7nAChR Y93A mutant/5HT3A receptor in tsA201 cells; format: cell-based; conditions: Homo sapiens; method in brief: as §1
[3] = Antagonist activity at human alpha-7 nAChR Y188A mutant coexpressed with human Ric3 in tsA201 cells by FMP assay; format: functional, cell-based
[4] = Displacement of [3H]methyllycaconitine from chimeric alpha-7nAChR S148A mutant /5HT3A receptor in tsA201 cells; format: cell-based, Homo sapiens; method in brief: as §1
[5] = Displacement of [3H]methyllycaconitine from chimeric alpha7nAChR W55Y mutant/5HT3A receptor in tsA201 cells; format: cell-based, Homo sapiens; method in brief: as §1
[6] = Displacement of [3H]methyllycaconitine from chimeric alpha-7nAChR W55A mutant /5HT3A receptor in tsA201 cells; format: cell-based, Homo sapiens; method in brief: as §1
[7] = target: T1, Neuronal acetylcholine receptor subunit alpha-7 (Homo sapiens, UniProt P36544); assay: Displacement of [3H]methyllycaconitine from alpha7 nAChR in tsA201 cells co-expressed with Ric3; format: cell-based
Target sequence in this assay (P36544 whole entry): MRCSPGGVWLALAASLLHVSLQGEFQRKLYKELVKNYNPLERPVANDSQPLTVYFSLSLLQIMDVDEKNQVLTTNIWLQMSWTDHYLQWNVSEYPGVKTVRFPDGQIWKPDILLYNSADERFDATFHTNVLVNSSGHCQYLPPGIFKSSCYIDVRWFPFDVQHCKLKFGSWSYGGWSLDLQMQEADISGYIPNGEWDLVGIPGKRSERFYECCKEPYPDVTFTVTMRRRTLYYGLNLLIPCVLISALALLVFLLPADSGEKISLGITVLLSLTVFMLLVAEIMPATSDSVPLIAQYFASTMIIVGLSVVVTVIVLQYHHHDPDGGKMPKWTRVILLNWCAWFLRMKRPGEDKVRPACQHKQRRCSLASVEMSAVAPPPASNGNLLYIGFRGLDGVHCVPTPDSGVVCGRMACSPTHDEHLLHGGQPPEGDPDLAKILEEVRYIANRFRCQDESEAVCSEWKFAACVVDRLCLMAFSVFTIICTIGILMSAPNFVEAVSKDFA

[8] = Displacement of [3H]methyllycaconitine from chimeric alpha-7nAChR N107A mutant/5HT3A receptor in tsA201 cells; format: cell-based, Homo sapiens; method in brief: as §1
[9] = Displacement of [3H]methyllycaconitine from chimeric alpha-7nAChR Y195F mutant/5HT3A receptor in tsA201 cells; format: cell-based, Homo sapiens; method in brief: as §1
[10] = target: T1, Neuronal acetylcholine receptor subunit alpha-7; assay: Displacement of [3H]methyllycaconitine from human alpha-7 in tsA201 cells coexpressed with 5HT3A receptor; format: cell-based
Target sequence in this assay (P36544 whole entry): as above

tsA201 [11] = assay: Displacement of [3H]methyllycaconitine from chimeric alpha-7nAChR W149Y mutant/5HT3A receptor W149Y mutant in tsA201 cells; format: cell-based; conditions: Homo sapiens; method in brief: as §1
tsA201 [12] = assay: Displacement of [3H]methyllycaconitine from chimeric alpha-7nAChR W149A mutant/5HT3A receptor in tsA201 cells; format: cell-based; conditions: Homo sapiens; method in brief: as §1
[13] = Displacement of [3H]methyllycaconitine from chimeric alpha-7nAChR K145R mutant /5HT3A receptor in tsA201 cells; format: cell-based, Homo sapiens; method in brief: as §1
[14] = Displacement of [3H]methyllycaconitine from chimeric alpha7nAChR K145A mutant/5HT3A receptor in tsA201 cells; format: cell-based, Homo sapiens; method in brief: as §1
tsA201 [15] = assay: Displacement of [3H]methyllycaconitine from chimeric alpha-7nAChR Y188A mutant/5-HT3A receptor in tsA201 cells; format: cell-based; conditions: Homo sapiens; method in brief: as §1
[16] = target: T1, Neuronal acetylcholine receptor subunit alpha-7
Target sequence in this assay (P36544 whole entry): as above

[17] = target: T1, Neuronal acetylcholine receptor subunit alpha-7; assay: Antagonist activity at human alpha-7 nAChR in tsA201 cells coexpressed with Ric3 by FMP assay; format: functional, cell-based
Target sequence in this assay (P36544 whole entry): as above

[18] = Antagonist activity at human alpha-7 nAChR Y195A mutant coexpressed with human Ric3 in tsA201 cells by FMP assay; format: functional, cell-based
[19] = Antagonist activity at human alpha7 nAChR W149Y mutant co-expressed with human Ric3 in tsA201 cells by FMP assay; format: functional, cell-based
[20] = Antagonist activity at human alpha7nAChR Y93A mutant co-expressed with human Ric3 in tsA201 cells by FMP assay; format: functional, cell-based
[21] = Displacement of [3H]methyllycaconitine from chimeric alpha7nAChR Y195A mutant/5HT3A receptor in tsA201 cells; format: cell-based, Homo sapiens; method in brief: as §1
[22] = Displacement of [3H]methyllycaconitine from chimeric alpha7nAChR R79A mutant/5HT3A receptor R79A mutant in tsA201 cells; format: cell-based, Homo sapiens; method in brief: as §1
[23] = target: T1, Neuronal acetylcholine receptor subunit alpha-7; assay: Displacement of [3H]methyllycaconitine from chimeric alpha7nAChR/5HT3A in tsA201 cells; format: cell-based
Target sequence in this assay (P36544 23-502 limits assumed): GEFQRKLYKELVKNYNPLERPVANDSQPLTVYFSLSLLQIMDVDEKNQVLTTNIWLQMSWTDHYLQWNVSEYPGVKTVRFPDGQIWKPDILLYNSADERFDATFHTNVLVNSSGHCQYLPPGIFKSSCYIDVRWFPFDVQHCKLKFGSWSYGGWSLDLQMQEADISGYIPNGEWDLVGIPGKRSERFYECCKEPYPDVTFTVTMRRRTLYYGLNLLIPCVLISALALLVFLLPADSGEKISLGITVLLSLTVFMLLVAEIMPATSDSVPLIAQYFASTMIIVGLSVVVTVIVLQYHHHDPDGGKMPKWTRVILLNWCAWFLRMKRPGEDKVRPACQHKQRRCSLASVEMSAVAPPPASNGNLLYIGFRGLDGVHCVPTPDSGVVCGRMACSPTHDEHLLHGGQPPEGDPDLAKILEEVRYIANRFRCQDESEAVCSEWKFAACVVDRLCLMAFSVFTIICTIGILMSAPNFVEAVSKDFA

tsA201 [24] = assay: Displacement of [3H]methyllycaconitine from chimeric alpha-7nAChR W55A/Y195A mutant /5HT3A receptor in tsA201 cells; format: cell-based; conditions: Homo sapiens; method in brief: as §1
[25] = Displacement of [3H]methyllycaconitine from chimeric alpha-7nAChR S150A mutant/5HT3A receptor in tsA201 cells; format: cell-based, Homo sapiens; method in brief: as §1
[26] = Displacement of [3H]methyllycaconitine from chimeric alpha-7nAChR Y168A mutant/5HT3A receptor in tsA201 cells; format: cell-based, Homo sapiens; method in brief: as §1
[27] = target: T2, Neuronal acetylcholine receptor; alpha3/beta4 (Rattus norvegicus, UniProt P04757+P12392); assay: Antagonist activity at rat alpha3beta4 nAChR expressed in HEK293 cells by FMP assay; format: functional, cell-based, Homo sapiens
[28] = target: T2, Neuronal acetylcholine receptor; alpha3/beta4; assay: Displacement of [3H]epibatidine from recombinant rat alpha-3-beta-4 nAChr in HEK293 cell line; format: cell-based
[29] = target: Neuronal acetylcholine receptor; alpha4/beta4 (Rattus norvegicus, UniProt P09483+P12392); assay: Displacement of [3H]epibatidine from recombinant rat alpha-4-beta-4 nAChr in HEK293 cell line; format: cell-based
[30] = target: T3, 5-hydroxytryptamine receptor 3A (Homo sapiens, UniProt P46098); assay: Antagonist activity at human 5HT3A receptor expressed in HEK293 cells by FMP assay; format: functional, cell-based
T3 sequence (P46098 whole entry): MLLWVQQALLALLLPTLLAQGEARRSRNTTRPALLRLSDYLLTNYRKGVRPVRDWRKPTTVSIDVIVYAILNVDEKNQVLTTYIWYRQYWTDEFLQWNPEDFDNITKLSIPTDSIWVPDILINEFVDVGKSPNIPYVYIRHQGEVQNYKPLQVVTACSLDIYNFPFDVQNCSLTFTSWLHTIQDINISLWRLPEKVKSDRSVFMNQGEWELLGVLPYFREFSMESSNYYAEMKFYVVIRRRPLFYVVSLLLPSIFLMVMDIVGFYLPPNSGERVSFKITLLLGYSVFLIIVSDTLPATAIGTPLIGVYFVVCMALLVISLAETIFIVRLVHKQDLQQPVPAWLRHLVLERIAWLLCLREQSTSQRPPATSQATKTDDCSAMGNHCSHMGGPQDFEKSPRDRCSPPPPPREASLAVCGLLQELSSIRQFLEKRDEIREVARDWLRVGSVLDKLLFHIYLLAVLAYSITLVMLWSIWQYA

[31] = target: Neuronal acetylcholine receptor; alpha4/beta2 (Rattus norvegicus, UniProt P09483+P12390); assay: Displacement of [3H]epibatidine from rat recombinant alpha-4-beta-2 nAChR in HEK293 cell line; format: cell-based
cells = format: functional, cell-based; conditions: Homo sapiens, HEK293
[32] = target: T4, Glycine receptor subunit alpha-1 (Homo sapiens, UniProt P23415); assay: Antagonist activity at human glycine alpha-1 receptor in HEK293 cells by FMP assay; format: functional, cell-based
T4 sequence (P23415 whole entry): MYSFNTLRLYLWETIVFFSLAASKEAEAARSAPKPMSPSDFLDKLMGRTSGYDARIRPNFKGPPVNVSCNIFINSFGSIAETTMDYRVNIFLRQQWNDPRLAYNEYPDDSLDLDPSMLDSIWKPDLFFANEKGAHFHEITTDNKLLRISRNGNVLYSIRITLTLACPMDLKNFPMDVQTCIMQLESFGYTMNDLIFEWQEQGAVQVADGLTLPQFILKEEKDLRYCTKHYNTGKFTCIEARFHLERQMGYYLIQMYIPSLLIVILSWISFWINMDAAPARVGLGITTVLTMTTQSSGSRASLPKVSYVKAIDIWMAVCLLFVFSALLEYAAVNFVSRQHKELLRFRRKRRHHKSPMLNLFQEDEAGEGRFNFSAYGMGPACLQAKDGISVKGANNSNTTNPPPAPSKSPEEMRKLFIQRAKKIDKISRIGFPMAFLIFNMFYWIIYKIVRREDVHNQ

[33] = target: T3, 5-hydroxytryptamine receptor 3A; assay: Displacement of [3H]GR65630 from human 5HT3A receptor in HEK293 cells; format: cell-based

T2 sequence (P04757 whole entry): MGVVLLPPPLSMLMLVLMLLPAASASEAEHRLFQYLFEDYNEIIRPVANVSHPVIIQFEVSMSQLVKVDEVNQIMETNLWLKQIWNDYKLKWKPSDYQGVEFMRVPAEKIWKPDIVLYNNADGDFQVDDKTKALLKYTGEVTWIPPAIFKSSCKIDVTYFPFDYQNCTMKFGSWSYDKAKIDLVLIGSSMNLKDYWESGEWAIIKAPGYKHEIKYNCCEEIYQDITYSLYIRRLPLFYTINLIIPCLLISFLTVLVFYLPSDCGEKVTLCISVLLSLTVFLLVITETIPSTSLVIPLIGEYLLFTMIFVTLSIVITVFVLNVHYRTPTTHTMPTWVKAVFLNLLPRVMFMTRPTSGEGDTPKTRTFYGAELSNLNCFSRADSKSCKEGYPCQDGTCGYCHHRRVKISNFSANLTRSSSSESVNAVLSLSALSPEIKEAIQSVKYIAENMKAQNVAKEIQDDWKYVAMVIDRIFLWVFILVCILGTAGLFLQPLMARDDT
T2 sequence (P12392 whole entry): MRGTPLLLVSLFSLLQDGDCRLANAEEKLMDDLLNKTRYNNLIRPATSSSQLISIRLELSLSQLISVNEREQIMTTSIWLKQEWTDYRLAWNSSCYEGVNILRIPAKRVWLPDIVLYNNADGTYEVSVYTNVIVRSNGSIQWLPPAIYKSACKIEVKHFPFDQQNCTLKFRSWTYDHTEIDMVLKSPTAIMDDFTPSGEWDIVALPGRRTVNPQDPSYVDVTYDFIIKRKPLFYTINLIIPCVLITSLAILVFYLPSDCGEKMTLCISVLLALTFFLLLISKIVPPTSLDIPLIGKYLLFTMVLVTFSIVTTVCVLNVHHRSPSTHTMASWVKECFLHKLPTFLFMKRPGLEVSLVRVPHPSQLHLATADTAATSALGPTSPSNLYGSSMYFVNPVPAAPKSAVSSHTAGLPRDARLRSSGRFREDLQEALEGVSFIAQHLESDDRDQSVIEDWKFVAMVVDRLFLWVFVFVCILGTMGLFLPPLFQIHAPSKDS
Neuronal acetylcholine receptor; alpha4/beta2, sequence (P09483 whole entry): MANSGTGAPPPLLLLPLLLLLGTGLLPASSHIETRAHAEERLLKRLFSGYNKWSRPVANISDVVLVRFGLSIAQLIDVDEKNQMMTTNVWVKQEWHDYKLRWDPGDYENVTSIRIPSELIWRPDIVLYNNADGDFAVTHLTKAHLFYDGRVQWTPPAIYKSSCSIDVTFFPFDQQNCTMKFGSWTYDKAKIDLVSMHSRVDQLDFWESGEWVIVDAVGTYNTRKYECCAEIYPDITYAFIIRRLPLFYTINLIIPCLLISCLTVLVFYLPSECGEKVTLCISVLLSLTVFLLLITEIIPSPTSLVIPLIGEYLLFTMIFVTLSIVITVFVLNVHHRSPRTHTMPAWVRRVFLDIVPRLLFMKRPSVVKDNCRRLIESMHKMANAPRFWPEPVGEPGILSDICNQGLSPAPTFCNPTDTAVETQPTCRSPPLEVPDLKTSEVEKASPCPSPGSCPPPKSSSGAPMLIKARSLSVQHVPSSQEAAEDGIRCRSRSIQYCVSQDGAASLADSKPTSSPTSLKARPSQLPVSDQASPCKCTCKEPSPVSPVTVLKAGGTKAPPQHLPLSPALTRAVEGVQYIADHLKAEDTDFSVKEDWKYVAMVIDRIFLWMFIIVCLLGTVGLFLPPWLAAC
Neuronal acetylcholine receptor; alpha4/beta2, sequence (P12390 whole entry): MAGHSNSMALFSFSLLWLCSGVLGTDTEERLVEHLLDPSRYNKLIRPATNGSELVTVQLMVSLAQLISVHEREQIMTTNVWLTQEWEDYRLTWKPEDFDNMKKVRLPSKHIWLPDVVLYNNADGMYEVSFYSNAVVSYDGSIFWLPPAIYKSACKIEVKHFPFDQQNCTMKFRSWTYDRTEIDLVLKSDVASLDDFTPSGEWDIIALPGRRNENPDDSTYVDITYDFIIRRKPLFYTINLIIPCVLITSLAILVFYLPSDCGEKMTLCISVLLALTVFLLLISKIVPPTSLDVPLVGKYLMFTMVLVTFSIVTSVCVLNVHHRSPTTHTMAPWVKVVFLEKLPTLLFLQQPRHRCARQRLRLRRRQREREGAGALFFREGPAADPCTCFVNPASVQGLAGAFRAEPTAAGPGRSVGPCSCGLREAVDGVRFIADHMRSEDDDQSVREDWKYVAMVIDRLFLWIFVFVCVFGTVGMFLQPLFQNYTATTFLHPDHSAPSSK
Neuronal acetylcholine receptor; alpha4/beta4, sequence (P09483 whole entry): as the sequence (P09483 whole entry) above
Neuronal acetylcholine receptor; alpha4/beta4, sequence (P12392 whole entry): as the sequence (P12392 whole entry) above

CCN1C[C@]2(COC(=O)c3ccccc3N3C(=O)C[C@H](C)C3=O)CC[C@H](OC)[C@@]34[C@@H]5C[C@H]6[C@H](OC)[C@@H]5[C@](O)(C[C@@H]6OC)[C@](O)([C@@H](OC)[C@H]23)[C@@H]14 [METHYLLYCACONITINE]
Ki [1]: 5.5 nM
pKi [1]: 8.26
Activity (tsA201 [2]): inactive
IC50 ([3]; read-out: IC50): 1800 nM
IC50 ([3]; read-out: pIC50 (converted)): 1820 nM
Ki [4]: 2.5 nM
pKi [4]: 8.6
Ki [5]: 4.5 nM
pKi [5]: 8.35
Ki [6]: 24 nM
pKi [6]: 7.62
Ki ([7]; read-out: Ki): 6.1 nM
Ki ([7]; read-out: pKi (converted)): 6.31 nM
Ki [8]: 3.2 nM
pKi [8]: 8.42
Ki [9]: 1.7 nM
pKi [9]: 8.78
Ki ([10]; read-out: Ki): 1.1 nM
Ki ([10]; read-out: pKi (converted)): 1 nM
Activity (tsA201 [11]): inactive
Activity (tsA201 [12]): inactive
Ki [13]: 4.3 nM
pKi [13]: 8.37
Ki [14]: 3.9 nM
pKi [14]: 8.41
Activity (tsA201 [15]): inactive
IC50 [16]: 8.3 nM and 8.32 nM
IC50 ([17]; read-out: IC50): 8.3 nM
IC50 ([17]; read-out: pIC50 (converted)): 8.32 nM
IC50 ([18]; read-out: IC50): 320 nM
IC50 ([18]; read-out: pIC50 (converted)): 324 nM
IC50 ([19]; read-out: IC50): 89 nM
IC50 ([19]; read-out: pIC50 (converted)): 10000 nM
IC50 ([20]; read-out: IC50): 10000 nM
IC50 ([20]; read-out: pIC50 (converted)): 31600 nM
Ki [21]: 13 nM
pKi [21]: 7.89
Ki [22]: 3.5 nM
pKi [22]: 8.45
Ki [23]: 1.6 nM
pKi [23]: 8.79
Activity (tsA201 [24]): inactive
Ki [25]: 3.5 nM
pKi [25]: 8.45
Ki [26]: 1.9 nM
pKi [26]: 8.71

C[N+](C)(C)Cc1c2n(c3ccccc13)Cc1c(C[N+](C)(C)C)c3ccccc3n1C2.[I-].[I-]
Ki [1]: 6300 nM
pKi [1]: 5.2
pIC50 ([27]; hek293): < 4
IC50 ([27]; read-out: IC50): > 100000 nM
Ki [28]: > 100000 nM
pKi ([28]; hek293): < 4
Activity (tsA201 [2]): inactive
Ki [4]: 430 nM
pKi [4]: 6.37
Ki [29]: > 100000 nM
pKi ([29]; hek293): < 4
Ki [5]: 2400 nM
pKi [5]: 5.61
Ki [6]: 1100 nM
pKi [6]: 5.94
Ki ([7]; read-out: Ki): 1300 nM
Ki ([7]; read-out: pKi (converted)): 1260 nM
Ki [8]: 15000 nM
pKi [8]: 4.82
Ki [9]: 8300 nM
pKi [9]: 5.08
Ki ([10]; read-out: Ki): 2400 nM
Ki ([10]; read-out: pKi (converted)): 2510 nM
pIC50 ([30]; hek293): < 4
IC50 ([30]; read-out: IC50): > 100000 nM
Activity (tsA201 [11]): inactive
Ki [31]: > 100000 nM
Ki ([31]; read-out: Ki): > 100000 nM
Activity (tsA201 [12]): inactive
Ki [13]: 5200 nM
pKi [13]: 5.28
IC50 (cells; read-out: IC50): > 100000 nM
IC50 (cells; read-out: pIC50 (converted)): > 100000 nM
Ki [14]: 7200 nM
pKi [14]: 5.14
Activity (tsA201 [15]): inactive
IC50 ([17]; read-out: IC50): 30000 nM
IC50 ([17]; read-out: pIC50 (converted)): 100000 nM
Ki [21]: 22000 nM
pKi [21]: 4.66
Ki [22]: 7600 nM
pKi [22]: 5.12
IC50 [32]: > 100000 nM
pIC50 ([32]; hek293): < 4
Ki [23]: 4420 nM
pKi [23]: 5.35
Activity (tsA201 [24]): inactive
Ki [25]: 6000 nM
pKi [25]: 5.22
Ki [26]: 5100 nM
pKi [26]: 5.29
Ki [33]: > 100000 nM
pKi ([33]; hek293): < 4

Source: ChEMBL document CHEMBL1148788 (J Med Chem, 2007)
